Measurements as given in ChEMBL document CHEMBL1287659, “Phenylmethylene hydantoins as prostate cancer invasion and migration inhibitors. CoMFA approach and QSAR analysis” (Eur J Med Chem, 2010).
The source made the active and inactive calls. The rule behind the calls is not given here.

Tests used:
PC-3 [1] = experiment: Antimetastatic activity against human PC3 cells after 24 hrs by wound-healing assay; type: functional, cell-based; settings: for IC50: PC-3, 24 h
Method in brief: (§1)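 Scratch wound in PC-3 monolayer. Compounds dissolved in DMSO, added in triplicate, DMSO as vehicle control. Incubation 24 h, serum-starved. Cells then fixed and Diff-Quick stained. Cells migrated into the wound counted in three or more random fields at 400×, mean ± SEM per field. IC50 by nonlinear regression of log concentration versus cells/well.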

PC-3 [2] = experiment: Antimetastatic activity against human PC3 cells at 100 uM after 24 hrs by wound-healing assay; type: functional; settings: PC-3, 24 h; method in brief: as §1
PC-3 [3] = experiment: Antiinvasive activity against human PC3 cells at 50 uM by cultrex cell invasion assay; type: functional, cell-based
Method in brief: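 Basement membrane extract coated upper chambers (4 h, 37 °C, 5% CO2) seeded with 50,000 PC-3 cells in serum-free RPMI plus compound at 50 µM. Lower chamber: RPMI, 10% FBS, fibronectin and N-formyl-met-leu-phe (10 nM) as chemoattractants. Migration 24 h at 37 °C. Invaded cells loaded with calcein-AM, fluorescence at 485/520 nm, counts from standard curve; n = 3, SD.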

PC-3 [4] = experiment: Antimetastatic activity against human PC3 cells at 50 uM after 24 hrs by wound-healing assay; type: functional; settings: PC-3, 24 h; method in brief: as §1
PC-3 [5] = experiment: Cytotoxicity against human PC3 cells up to 200 uM after 72 hrs by MTT assay; type: functional, cell-based
Method in brief: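 PC-3 cells seeded at 8 × 10³ per well, attached 24 h. Switched to serum-free RPMI with compound at up to 200 µM, 72 h at 37 °C, 5% CO2. MTT added for 4 h, then solubilization/stop solution. Absorbance read at 570 nm; cells/well from a hemocytometer-based standard curve.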

PC-3 [6] = experiment: Ratio of compound IC50 to 5-(4-(ethylthio)benzylidene)imidazolidine-2,4-dione IC50 for human PC3 cells at 100 uM after 24 hrs by wound-healing assay; type: functional

Structure (SMILES)	IC50 (PC-3 [1]; read-out: pIC50 (converted)) [µM]	inhibition at 100 µM (PC-3 [2]) [%]	IC50 (PC-3 [1]; read-out: IC50) [µM]	Activity (PC-3 [3])	also measured
O=C1NC(=O)/C(=C/c2cccc3c2NCC3)N1	86.5	–	–	–	–
COc1cccc(/C=C2\NC(=O)NC2=O)n1	59.8	–	–	–	–
CSc1ccc(/C=C2\NC(=O)NC2=O)cc1	44.7	80.9	44.7	Active	–
COc1c(/C=C2\NC(=O)NC2=O)ccc(OC(C)(C)C)c1Cl	91	39	91	–	–
C#CCOc1c(Cl)cc(/C=C2\NC(=O)NC2=O)cc1OC	21.8	88.8	21.8	Active	–
O=C1NC(=O)/C(=C/c2cc(I)c[nH]2)N1	199	–	–	–	–
O=C1NC(=O)/C(=C/c2ccncc2)N1	178	–	–	–	–
O=C1NC(=O)/C(=C/c2cnc[nH]2)N1	54.2	–	–	–	–
O=C1NC(=O)/C(=C/c2ccc(O)cc2)N1 [4-HYDROXYPHENYLMETHYLENE HYDANTOIN]	128	34	128	–	–
CC(C)(C)Oc1ccc(/C=C2\NC(=O)NC2=O)cc1	60.7	52.7	60.8	–	–
O=C1NC(=O)/C(=C/c2cccc(-c3cccs3)n2)N1	32.4	–	–	Active	–
CC(C)CCOc1ccc(/C=C2\NC(=O)NC2=O)cc1	46	66.7	46.1	–	–
O=C1NC(=O)/C(=C/c2cc(O)c[nH]2)N1	99.1	–	–	–	–
CCSc1ccc(/C=C2\NC(=O)NC2=O)cc1	42.9	–	42.9	Active	inhibition at 50 µM (PC-3 [4]): 42.9%
O=C1NC(=O)/C(=C/c2ccc(O)cn2)N1	81.8	–	–	–	–
COc1cc(/C=C2\NC(=O)NC2=O)ccc1OCC(=O)N1CCOCC1	94	33.2	94	–	–
CCCOc1cc(OC)c(/C=C2\NC(=O)NC2=O)c(OC)c1Cl	187	19	187	–	–
O=C1NC(=O)/C(=C/c2c[nH]c3ncccc23)N1	49.7	–	–	–	–
O=C1NC(=O)/C(=C/c2cccc3c2OCO3)N1	155	–	–	–	–
Cc1nc[nH]c1/C=C1\NC(=O)NC1=O	95.1	–	–	–	–
CCCOc1c(Br)cc(/C=C2\NC(=O)NC2=O)cc1OC	8.09	97.4	8.1	Active	Activity (PC-3 [1]): Dose-dependent effect; Activity (PC-3 [5]): inactive; Ratio IC50 (PC-3 [6]): 5
O=C1NC(=O)/C(=C/c2ccc(OCc3ccc(F)cc3)cc2)N1	23.8	76.3	23.8	Active	–
COc1cc(/C=C2\NC(=O)NC2=O)ccc1OCC(=O)c1ccccc1	19.7	91.8	19.7	Active	–
CCOc1cc(/C=C2\NC(=O)NC2=O)cc(Br)c1OCC	35.6	77.5	35.7	Active	–
COc1cc(/C=C2\NC(=O)NC2=O)ccc1OCC(=O)N1CCCC1	85.9	36.3	86	–	–
CCCOc1ccc(/C=C2\NC(=O)NC2=O)c(OC)c1	110	23	110	–	–
CCCOc1ccc(/C=C2\NC(=O)NC2=O)c(OCCC)c1	77.1	68.4	77.1	–	–
O=C1NC(=O)/C(=C/c2ccc(N3CCCC3)cc2)N1	48.6	75.9	48.7	Active	–
